B1: tRNA (parent)
chain: GUUCCGUUGGCGUAAUGGUAACGCGUCUCCCUCCUAAGGAGAAGACUGCGGGUUCGAGUCCCGUACGGAACG

This sample holds only a part of the variants without activity.

Data on 38 variants can be found in the RNAGym collection of RNA variant scans (doi:10.1126/science.aae0568).

The data set covers variants of B1. The data set can be described thus: yeast fitness relative to wild type (ratio to wild type); higher = fitter; tRNA-Arg(CCU), competitive growth, 37 C, YPD. The method, boiled down:
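Genotype frequency changes were the basis for Darwinian fitness relative to wild type. The frequencies came from 100-nucleotide paired-end sequencing of gene amplicons from the start population and each end population of pooled yeast strains with tRNA-Arg(CCU) gene variants at the native locus. Competition ran in YPD at 37°C for 24 hours in six replicates, genotypes needed ≥ 100 starting reads, and estimates < 0.5 were set to 0.5.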
In the case of GUUCCGUUGGCGAAAUGGUAACGCGUCUCCCCCCUAAGGAGAAGACUGCGGGUUCGAGUCCCGUACGGAACG, the yeast fitness amounted to 0.875.

As for GUUCCGUUGGCGAAAUGGUAACGCGUCUCCCACCUAAGGAGAAGACUGCGGGUUCGAGUCCCGUACGGAACG, the yeast fitness worked out at 0.69.

In the case of GUUCCGUUGGCGAAAUGGUAACGCGUCUCCCUCCUAAGGAGAAGACUGCGGGUCUGAGUCCUGUACGCAACG, the yeast fitness amounted to 0.686.

Consider GUUCCGUUGGCGAAAUGGUAACGCGUCUCCCACCUAAGGAGAAGACUGCGGGUUCGAGUCCUAUACGGAACG, for which the yeast fitness was at most 0.5.

On to GUUCCGUUGGCGAAAAGGUAACGCGUCUCCCUCCUAAGGAGAAGACUGCGGGUUCGAGUCGCGUACGGAACG, for which the yeast fitness was at most 0.5.

In the case of GUUCCGUUGGCGAAAUGGUAACGCGUCUCCCUCCAAAGGUACAGACUGCGGGUUCGAGUCCCGUACGGAACG, the yeast fitness is at most 0.5.

For the variant GUUCCGUUGGCGAAAUGGUAACGCGUCUCCCCCCUAAGGAGAAGACUGCGGGUUCGAGUCCCGUACGGUACG, the yeast fitness is 0.995.

For the variant GUUCCGUUGGCGAAAUGGUAACGCGUCUCCCUCCUAAGGAGAAGACUGCGGGUUCGAGACCCGAACGGACCG, the yeast fitness stood at 0.511.

On to GUUCCGUUGGCGAAAUGGUAACGCGUCUCCCUCCUAAGGAGAAGACUGCGGGUUCCAGUCCCGUCCGGAACG, for which the yeast fitness is at most 0.5.

Take GUUCCGUUGGCGAAAUGGUAACGCGUCUCCCGCCUAAGGAGAAGGCUGCGGGUUCGAGUCCCGUACGGAGCG: the yeast fitness is at most 0.5.

Take GUUCCGUUGGCGAAAUGGUAACGCGUCUCCCUCCUAAGGAGAAGACUGCGGGUACGAGUCCCGUACGGUACG: the yeast fitness turned out to be 0.529.

For GUUCCGUUGGCGAAAUGGUAACGCGUCCCCCUCCUAAGGAGAAGACUGCGGGUUCGAGUACCGUACGGAACG, the yeast fitness came to 0.551.

GUUCCGUUGGCGAAAAGGUAACGCGUCUCCCUCCUAAGGAGAAGACUGCGGGUACGAGUCCCGUACGGAACG: the yeast fitness came out at 0.505.

Turning to GUUCCGUUGGCGAAAUGGUAACGCGUCUCCCUCCUAAGGAGAAGACUGCGGGCUCGAGACCCGAACGGACCG, the yeast fitness was at most 0.5.

For the variant GUUCCGUUGGCGAAAUGGUAACGCGUCUCCCUCCUAAGGAGAAGACAGCGGGUUCGAGUCCCGUACGGAACG, the yeast fitness is 0.872.

For the variant GUUCCGUUGGCGAAAUGGUAACGCGUCUCCCUCCUAAGGAGAAGACCGCGGGUUCGAGUCCCGUACGGAACG, the yeast fitness is 0.774.

For the variant GUUCCGUUGGCGAAAUGGUAACGCGUCUCCCUCCGAAGGAGAAGACUGCGGGUUCGAGUCCCGUACGGAACG, the yeast fitness amounted to 0.688.

Take GUUCCGUUGGCGAAAUGGUAACGCGUCUCCCUCCAAAGGAGAAGACUGCGGGUUCGAGUCCCGUACGGAACG: the yeast fitness was found to be 0.561.

Take GUUCCGUUGGCGAAAUGGUAACGCGGCUUCCUCCUAAGGAGAAGACUGCGGGUUCGAGUCCCGUACGGAACG: the yeast fitness was at most 0.5.

GUUCCGUUGGCGAAAUGGCAACGGAUCUCCCUCCUAAGCCGAAGACUGCGCGUUCGAGUCCCGUACGGAACG: the yeast fitness was at most 0.5.

For GUUCCGUUGGCGAAAUGGGAACGCGUCUCCCUCCUAAGGAGAAGACUGUGGGUUCGAGUCCCGUACGGAACG, the yeast fitness is 0.625.

Regarding GUUCCGUUGGCGCGAUGGUAACGCGUCUCCCUCCUAAGGAGAAGACUGCGGGUUCCAGUCCCGUACGGAACG, the yeast fitness was at most 0.5.

For GUUCCGUUGGCGAAAAGGUAACGCGUCUCCCUCCUAAGGAGAAGACUGAGGGUUCGAGUCUGGUACGGAACG, the yeast fitness was at most 0.5.

On to GUUCCGUUGGCGAAAUGGUAACGCGUCUCCCACCUAUGGAAAAGACUGCGGGUUCGAGUCCCGUACGGAACG, for which the yeast fitness is at most 0.5.

On to GUUCCGUUGGCGAAAUGGUAACGCGUCUCCCUCCUAAGGAGAAGACUGCGGGUUCGACUUCCGUAGGGAACG, for which the yeast fitness is 0.574.

As to GUUCCGUUGGCGAAAUGGCUACGCGUCUGCCUGCUAGGGAGAAGACUGUGGGUUCGAGUCCCGUACGGAACG, the yeast fitness is at most 0.5.

Take GUUCCGUUGGCGCGAUGGUAACGCGUCUCCUUCCUAAGGAGAAGACUGCGGGUUCGAGUCCCGUACGGAACG: the yeast fitness worked out at 0.824.

For the variant GUUCCGUUGGCGAAAAGGUAACGCGUCUCCGUUCUAACGAGAAGACUGCGGGUUCGACUCCCGUAGGGAACG, the yeast fitness was at most 0.5.

As for GUUCCGUUGGCGCCAUGGUAACGCGUCUCCCUCUUAACGAGAAGACUGCGAGUUCGCGUCCCGUAUGGAACG, the yeast fitness was at most 0.5.

Regarding GUUCCGUUGGCGAAAUGGUAACGCGUCUCCCUCCUAAGGAGAAGACUGCGGGUUCGAGUCCCGAACGGAACG, the yeast fitness worked out at 0.832.

For the variant GUUCCGUUGGCGAAAUGGUAACGCGUCUCCCUCCUAAGGAGAAGACUGCGGGUUCGAGUCCCGCACGGAACG, the yeast fitness worked out at 0.922.

On to GUUCCGUUGGCGAAAUGGUAACGCGUCUCCCUCCUAAGGAGAAGACUGCGGGUUCGACUCCCGUACGGAACG, for which the yeast fitness was 0.853.

As for GUUCCGUUGGCGAAAUGGAAACGCGUCUCCCUCUUAAGGAGCUGACUGCGGGUUCGAGUCCCGUACGGAACG, the yeast fitness was at most 0.5.

GUUCCGUUGGCGAAAUGGUAACGCGUCUCCCUCCUAAGGAGAAGACUGCGGGUACGAGUCCCGUACGGAACG: the yeast fitness came to 0.622.

Consider GUUCCGUUGGCGAAAUGGUAACGCGUCCCCCUCCUAAGGAGAAGACUGCGGGUUCAAGUCCCGUACGGAACG, for which the yeast fitness amounted to 0.805.

GUUCCGUUGGCGAAAUGGUAACGCGUCUCCCUCCUAAGGAGAAGACUGCGGGUUCGACUCCCGUACGGUACG: the yeast fitness amounted to 1.04.

On to GUUCCGUUGGCGAAAUGGUAACGCGUCUCCCUCCUAAGGAGAACACUGCGGGUUCGAGUCCCGUACGGAACG, for which the yeast fitness was 0.94.

As for GUUCCGUUGGCGAAAUGGUAACGCGUCUCCCCCCUAAGGCGAAGACUGCGGGUUCGAGUCCCGUACAGAACG, the yeast fitness is at most 0.5.
